pIC50: −log10 of the molar value.
Experiments:
Oryctolagus cuniculus [1] = organism: Oryctolagus cuniculus; experiment: Blockade of calcium-evoked contractions evaluated in depolarized rabbit aortic strips; assay type: functional; settings: Aorta
In short: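 Male New Zealand rabbit thoracic aorta, helicoidal strips, 2.5 g preload, Krebs–bicarbonate, 37 °C, 95% O2/5% CO2, pH 7.4. After 1 h equilibration, depolarized with 35 mM K+; 1.5 mM Ca2+ added 10 min later, repeated until reproducible. Compound at increasing concentrations from 20 min before and during Ca2+ addition; responses normalized to initial tension; IC50 by Finney method.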

Oryctolagus cuniculus [2] = organism: Oryctolagus cuniculus; experiment: Relative potency evaluated (relative potency = IC50 of compound / IC50 of nifedipine) in rabbit; assay type: functional
[3] = target: T1, Voltage-dependent L-type calcium channel subunit alpha-1C (Oryctolagus cuniculus, UniProt P15381); experiment: Blockade of calcium-evoked contractions in depolarized aortic strips; assay type: functional, tissue-based, Aorta
Oryctolagus cuniculus [4] = organism: Oryctolagus cuniculus; experiment: Relative potency was evaluated. (relative potency = IC50 of compound / IC50 of nifedipine); assay type: functional
Oryctolagus cuniculus [5] = organism: Oryctolagus cuniculus; experiment: Recovery of the initial contraction of rabbit aortic strips, blocked at 10e-7 M concentration.; settings: Aorta
[6] = target: T1, Voltage-dependent L-type calcium channel subunit alpha-1C; experiment: Selectivity index was measured as the IC50 needed to depress the heart beat divided by IC50 needed to block [Ca2+] contractions in rabbit aortic strips; assay type: functional, tissue-based, Aorta
Oryctolagus cuniculus [7] = organism: Oryctolagus cuniculus; experiment: Inhibition of electrically stimulated rabbit left atria contraction.; assay type: functional
In short: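 Rabbit left atria electrically driven (1 Hz, 10 ms, twice threshold voltage), equilibrated 1–1.5 h. Compounds added cumulatively (10^-10–10^-6 M), diluted from DMSO stocks into Krebs–Henseleit, final DMSO <0.1%. Isometric force recorded; IC50 from contractile force relative to initial control values, with 95% confidence limits.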

T1 sequence (P15381 whole entry): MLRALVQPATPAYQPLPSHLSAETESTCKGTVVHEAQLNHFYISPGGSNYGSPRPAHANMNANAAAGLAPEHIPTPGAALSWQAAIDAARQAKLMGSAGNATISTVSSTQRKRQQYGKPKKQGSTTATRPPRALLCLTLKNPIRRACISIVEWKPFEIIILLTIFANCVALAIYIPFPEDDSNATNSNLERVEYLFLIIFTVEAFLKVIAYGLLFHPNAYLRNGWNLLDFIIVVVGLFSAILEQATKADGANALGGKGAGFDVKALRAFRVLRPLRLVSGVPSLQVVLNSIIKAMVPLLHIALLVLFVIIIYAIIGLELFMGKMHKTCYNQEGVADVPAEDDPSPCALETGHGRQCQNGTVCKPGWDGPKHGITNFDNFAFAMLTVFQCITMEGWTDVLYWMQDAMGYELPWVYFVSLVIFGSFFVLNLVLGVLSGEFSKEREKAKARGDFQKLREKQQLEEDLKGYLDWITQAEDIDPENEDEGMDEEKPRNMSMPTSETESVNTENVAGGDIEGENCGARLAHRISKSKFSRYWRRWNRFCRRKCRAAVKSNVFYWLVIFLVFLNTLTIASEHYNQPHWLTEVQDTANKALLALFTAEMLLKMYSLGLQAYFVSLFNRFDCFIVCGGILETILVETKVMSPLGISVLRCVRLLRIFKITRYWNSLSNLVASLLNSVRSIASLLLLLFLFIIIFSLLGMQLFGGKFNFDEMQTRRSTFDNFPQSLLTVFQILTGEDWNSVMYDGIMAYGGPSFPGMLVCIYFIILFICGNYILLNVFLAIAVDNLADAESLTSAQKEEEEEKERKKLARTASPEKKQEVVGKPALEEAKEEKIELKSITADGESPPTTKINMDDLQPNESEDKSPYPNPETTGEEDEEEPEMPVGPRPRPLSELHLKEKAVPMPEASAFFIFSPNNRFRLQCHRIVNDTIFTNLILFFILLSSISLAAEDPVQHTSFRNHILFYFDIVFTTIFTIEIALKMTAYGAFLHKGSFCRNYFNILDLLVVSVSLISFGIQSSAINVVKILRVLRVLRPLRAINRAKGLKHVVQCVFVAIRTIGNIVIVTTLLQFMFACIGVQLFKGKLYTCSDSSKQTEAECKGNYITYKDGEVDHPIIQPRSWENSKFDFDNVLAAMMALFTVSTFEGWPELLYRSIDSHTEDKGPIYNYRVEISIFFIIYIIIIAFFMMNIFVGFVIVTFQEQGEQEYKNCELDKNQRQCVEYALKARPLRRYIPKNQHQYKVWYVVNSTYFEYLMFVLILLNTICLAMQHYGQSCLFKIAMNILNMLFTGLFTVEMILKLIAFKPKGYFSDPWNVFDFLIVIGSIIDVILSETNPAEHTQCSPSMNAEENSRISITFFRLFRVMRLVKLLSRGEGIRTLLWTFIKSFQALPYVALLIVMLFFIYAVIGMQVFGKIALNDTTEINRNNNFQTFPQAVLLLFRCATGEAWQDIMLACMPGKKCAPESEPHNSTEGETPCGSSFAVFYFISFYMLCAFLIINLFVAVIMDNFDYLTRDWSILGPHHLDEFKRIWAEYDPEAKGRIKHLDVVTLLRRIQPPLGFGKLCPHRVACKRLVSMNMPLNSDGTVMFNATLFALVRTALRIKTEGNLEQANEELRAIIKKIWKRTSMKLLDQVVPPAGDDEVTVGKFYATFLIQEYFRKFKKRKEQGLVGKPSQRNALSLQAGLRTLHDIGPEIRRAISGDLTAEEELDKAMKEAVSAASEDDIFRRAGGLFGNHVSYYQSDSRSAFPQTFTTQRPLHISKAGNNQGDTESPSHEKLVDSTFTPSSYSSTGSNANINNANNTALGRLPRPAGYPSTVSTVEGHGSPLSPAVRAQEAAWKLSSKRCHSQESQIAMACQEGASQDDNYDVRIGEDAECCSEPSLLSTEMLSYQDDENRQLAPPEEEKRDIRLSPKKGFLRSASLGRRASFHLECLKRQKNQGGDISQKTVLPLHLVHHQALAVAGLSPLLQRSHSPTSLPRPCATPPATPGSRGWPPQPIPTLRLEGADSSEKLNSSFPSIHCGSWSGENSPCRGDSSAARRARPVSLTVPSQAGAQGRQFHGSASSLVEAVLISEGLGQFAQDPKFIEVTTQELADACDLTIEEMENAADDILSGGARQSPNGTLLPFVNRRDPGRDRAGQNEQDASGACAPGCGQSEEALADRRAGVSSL

| Structure (SMILES) | pIC50 (Oryctolagus cuniculus [1]) | Relative potency (Oryctolagus cuniculus [2]) | other results |
| --- | --- | --- | --- |
| CO/C(O)=C1\C(C)=NC(C)=C(C(=O)OCN2C(=O)c3ccccc3S2(=O)=O)C1c1ccccc1[N+](=O)[O-] (stereo unspecified) | – | – | pIC50 [3]: 7.51; Relative potency (Oryctolagus cuniculus [4]): 0.1 |
| CC1=NC(C)=C(C(=O)OCN2C(=O)c3ccccc3S2(=O)=O)C(c2ccccc2[N+](=O)[O-])/C1=C(\O)OCC1CCCCO1 (stereo unspecified) | – | – | pIC50 [3]: 7.60; Relative potency (Oryctolagus cuniculus [4]): 0.1 |
| CO/C(O)=C1\C(C)=NC(C)=C(C(=O)OCCCN2C(=O)c3ccccc3S2(=O)=O)C1c1ccccc1[N+](=O)[O-] (stereo unspecified) | 8.82 | 1.9 | Recovery (Oryctolagus cuniculus [5]): 18.8%; Selectivity index [6]: 80; pIC50 (Oryctolagus cuniculus [7]): 6.92 |
| CC1=NC(C)=C(C(=O)OCCN2C(=O)c3ccccc3S2(=O)=O)C(c2ccccc2C(F)(F)F)/C1=C(\O)OCC1CCCCO1 (stereo unspecified) | 7.59 | 0.1 | – |
| COCCO/C(O)=C1\C(C)=NC(C)=C(C(=O)OCCN2C(=O)c3ccccc3S2(=O)=O)C1c1cccc(Cl)c1Cl (stereo unspecified) | 8.15 | 0.4 | – |
| COCCO/C(O)=C1\C(C)=NC(C)=C(C(=O)OCN2C(=O)c3ccccc3S2(=O)=O)C1c1cccc(Cl)c1Cl (stereo unspecified) | – | – | pIC50 [3]: 8.54; Relative potency (Oryctolagus cuniculus [4]): 1 |
| CC1=NC(C)=C(C(=O)OCN2C(=O)c3ccccc3S2(=O)=O)C(c2ccccc2[N+](=O)[O-])/C1=C(\O)OC(C)C (stereo unspecified) | – | – | pIC50 [3]: 8.85; Relative potency (Oryctolagus cuniculus [4]): 2.1 |
| CCCO/C(O)=C1\C(C)=NC(C)=C(C(=O)OCN2C(=O)c3ccccc3S2(=O)=O)C1c1cccc([N+](=O)[O-])c1 (stereo unspecified) | – | – | pIC50 [3]: 7.19; Relative potency (Oryctolagus cuniculus [4]): <0.1 |
| CC1=NC(C)=C(C(=O)OCCN2C(=O)c3ccccc3S2(=O)=O)C(c2ccccc2Cl)/C1=C(\O)OC(C)(C)C (stereo unspecified) | 8.35 | 0.6 | – |
| COCCO/C(O)=C1\C(C)=NC(C)=C(C(=O)OCCN2C(=O)c3ccccc3S2(=O)=O)C1c1ccccc1Cl (stereo unspecified) | 7.64 | 0.1 | Recovery (Oryctolagus cuniculus [5]): 0.5% |
| CC1=NC(C)=C(C(=O)OCCCN2C(=O)c3ccccc3S2(=O)=O)C(c2ccccc2C(F)(F)F)/C1=C(\O)OC(C)C (stereo unspecified) | 8.57 | 1.1 | – |
| CO/C(O)=C1\C(C)=NC(C)=C(C(=O)OCCN2C(=O)c3ccccc3S2(=O)=O)C1c1cccc(Cl)c1Cl (stereo unspecified) | 7.76 | 0.2 | – |
| CC1=NC(C)=C(C(=O)OCN2C(=O)c3ccccc3S2(=O)=O)C(c2cccc([N+](=O)[O-])c2)/C1=C(\O)OC(C)(C)C (stereo unspecified) | – | – | pIC50 [3]: 8.11; Relative potency (Oryctolagus cuniculus [4]): 0.4 |
| CC1=NC(C)=C(C(=O)OCCN2C(=O)c3ccccc3S2(=O)=O)C(c2ccccc2C(F)(F)F)/C1=C(\O)OCC1CCCO1 (stereo unspecified) | 8.60 | 1.2 | – |
| CC1=NC(C)=C(C(=O)OCN2C(=O)c3ccccc3S2(=O)=O)C(c2cccc([N+](=O)[O-])c2)/C1=C(\O)OCC1CCCCO1 (stereo unspecified) | – | – | pIC50 [3]: 7.88; Relative potency (Oryctolagus cuniculus [4]): 0.2 |
| COCCO/C(O)=C1\C(C)=NC(C)=C(C(=O)OCCCN2C(=O)c3ccccc3S2(=O)=O)C1c1ccccc1C(F)(F)F (stereo unspecified) | 8.85 | 2.1 | Recovery (Oryctolagus cuniculus [5]): 18.3%; Selectivity index [6]: 16; pIC50 (Oryctolagus cuniculus [7]): 7.66 |
| CO/C(O)=C1\C(C)=NC(C)=C(C(=O)OCCCN2C(=O)c3ccccc3S2(=O)=O)C1c1ccccc1Cl (stereo unspecified) | 8.74 | 1.6 | Recovery (Oryctolagus cuniculus [5]): 6.05%; Selectivity index [6]: 77; pIC50 (Oryctolagus cuniculus [7]): 6.85 |

| Structure (SMILES) | pIC50 (Oryctolagus cuniculus [1]) | Relative potency (Oryctolagus cuniculus [2]) | other results |
| --- | --- | --- | --- |
| CC1=NC(C)=C(C(=O)OCCN2C(=O)c3ccccc3S2(=O)=O)C(c2ccccc2Cl)/C1=C(\O)OC(C)C (stereo unspecified) | 8.51 | 0.9 | – |
| CC1=NC(C)=C(C(=O)OCN2C(=O)c3ccccc3S2(=O)=O)C(c2ccccc2C(F)(F)F)/C1=C(\O)OCC1CCCCO1 (stereo unspecified) | – | – | pIC50 [3]: 8.44; Relative potency (Oryctolagus cuniculus [4]): 0.8 |
| CC1=NC(C)=C(C(=O)OCN2C(=O)c3ccccc3S2(=O)=O)C(c2ccccc2Cl)/C1=C(\O)OCC1CCCO1 (stereo unspecified) | – | – | pIC50 [3]: 8.00; Relative potency (Oryctolagus cuniculus [4]): 0.3 |
| CO/C(O)=C1\C(C)=NC(C)=C(C(=O)OCN2C(=O)c3ccccc3S2(=O)=O)C1c1cccc([N+](=O)[O-])c1 (stereo unspecified) | – | – | pIC50 [3]: 7.82; Relative potency (Oryctolagus cuniculus [4]): 0.2 |
| CC1=NC(C)=C(C(=O)OCCCN2C(=O)c3ccccc3S2(=O)=O)C(c2ccccc2Cl)/C1=C(\O)OC(C)C (stereo unspecified) | 8.89 | 2.2 | Selectivity index [6]: 37; pIC50 (Oryctolagus cuniculus [7]): 7.32 |
| CCO/C(O)=C1\C(C)=NC(C)=C(C(=O)OCN2C(=O)c3ccccc3S2(=O)=O)C1c1cccc([N+](=O)[O-])c1 (stereo unspecified) | – | – | pIC50 [3]: 8.48; Relative potency (Oryctolagus cuniculus [4]): 0.1 |
| CC1=NC(C)=C(C(=O)OCCCN2C(=O)c3ccccc3S2(=O)=O)C(c2cccc(Cl)c2Cl)/C1=C(\O)OC(C)(C)C (stereo unspecified) | 8.51 | 0.2 | – |
| CC1=NC(C)=C(C(=O)OCCN2C(=O)c3ccccc3S2(=O)=O)C(c2ccccc2[N+](=O)[O-])/C1=C(\O)OC(C)(C)C (stereo unspecified) | 9.15 | 4.1 | Recovery (Oryctolagus cuniculus [5]): 0.2%; Selectivity index [6]: 41; pIC50 (Oryctolagus cuniculus [7]): 7.55 |
| CC1=NC(C)=C(C(=O)OCCN2C(=O)c3ccccc3S2(=O)=O)C(c2cccc(Cl)c2Cl)/C1=C(\O)OCC1CCCCO1 (stereo unspecified) | 7.95 | 0.3 | – |
| COCCO/C(O)=C1\C(C)=NC(C)=C(C(=O)OCCCN2C(=O)c3ccccc3S2(=O)=O)C1c1ccccc1[N+](=O)[O-] (stereo unspecified) | 8.57 | 1.1 | – |
| CCO/C(O)=C1\C(C)=NC(C)=C(C(=O)OCCN2C(=O)c3ccccc3S2(=O)=O)C1c1ccccc1Cl (stereo unspecified) | 8.00 | 0.3 | – |
| COCCO/C(O)=C1\C(C)=NC(C)=C(C(=O)OCCN2C(=O)c3ccccc3S2(=O)=O)C1c1ccccc1C(F)(F)F (stereo unspecified) | 8.85 | 2.1 | – |
| CCO/C(O)=C1\C(C)=NC(C)=C(C(=O)OCCN2C(=O)c3ccccc3S2(=O)=O)C1c1cccc(Cl)c1Cl (stereo unspecified) | 8.40 | 0.7 | – |
| CCO/C(O)=C1\C(C)=NC(C)=C(C(=O)OCCCN2C(=O)c3ccccc3S2(=O)=O)C1c1ccccc1[N+](=O)[O-] (stereo unspecified) | 8.59 | 1.1 | – |
| CCO/C(O)=C1\C(C)=NC(C)=C(C(=O)OCCCN2C(=O)c3ccccc3S2(=O)=O)C1c1ccccc1C(F)(F)F (stereo unspecified) | 9.10 | 3.6 | Recovery (Oryctolagus cuniculus [5]): 1.2%; Selectivity index [6]: 163; pIC50 (Oryctolagus cuniculus [7]): 6.91 |
| COCCO/C(O)=C1\C(C)=NC(C)=C(C(=O)OCCCN2C(=O)c3ccccc3S2(=O)=O)C1c1ccccc1Cl (stereo unspecified) | 8.54 | 1 | – |
| CCO/C(O)=C1\C(C)=NC(C)=C(C(=O)OCCCN2C(=O)c3ccccc3S2(=O)=O)C1c1ccccc1Cl (stereo unspecified) | 8.41 | 0.7 | – |

Second part, led by results:

| pIC50 (Oryctolagus cuniculus [1]) | Structure (SMILES) | Relative potency (Oryctolagus cuniculus [2]) | other results |
| --- | --- | --- | --- |
| 8.15 | CC1=NC(C)=C(C(=O)OCCCN2C(=O)c3ccccc3S2(=O)=O)C(c2ccccc2Cl)/C1=C(\O)OCC1CCCO1 (stereo unspecified) | 0.4 | – |
| 8.43 | CC1=NC(C)=C(C(=O)OCCCN2C(=O)c3ccccc3S2(=O)=O)C(c2ccccc2C(F)(F)F)/C1=C(\O)OCC1CCCO1 (stereo unspecified) | 0.8 | – |
| 7.40 | CO/C(O)=C1\C(C)=NC(C)=C(C(=O)OCCN2C(=O)c3ccccc3S2(=O)=O)C1c1cccc([N+](=O)[O-])c1 (stereo unspecified) | 0.1 | – |
| 7.94 | CC1=NC(C)=C(C(=O)OCCCN2C(=O)c3ccccc3S2(=O)=O)C(c2ccccc2[N+](=O)[O-])/C1=C(\O)OCC1CCCCO1 (stereo unspecified) | 0.3 | – |
| 8.17 | CC1=NC(C)=C(C(=O)OCCCN2C(=O)c3ccccc3S2(=O)=O)C(c2ccccc2[N+](=O)[O-])/C1=C(\O)OCC1CCCO1 (stereo unspecified) | 0.4 | – |
| 8.15 | CC1=NC(C)=C(C(=O)OCCCN2C(=O)c3ccccc3S2(=O)=O)C(c2ccccc2Cl)/C1=C(\O)OCC1CCCCO1 (stereo unspecified) | 0.4 | – |
| 8.40 | CC1=NC(C)=C(C(=O)OCCCN2C(=O)c3ccccc3S2(=O)=O)C(c2cccc(Cl)c2Cl)/C1=C(\O)OCC1CCCCO1 (stereo unspecified) | 0.7 | – |
| 8.72 | CCO/C(O)=C1\C(C)=NC(C)=C(C(=O)OCCCN2C(=O)c3ccccc3S2(=O)=O)C1c1cccc([N+](=O)[O-])c1 (stereo unspecified) | 1.5 | – |
| 9.00 | CC1=NC(C)=C(C(=O)OCCCN2C(=O)c3ccccc3S2(=O)=O)C(c2cccc([N+](=O)[O-])c2)/C1=C(\O)OC(C)C (stereo unspecified) | 2.9 | Recovery (Oryctolagus cuniculus [5]): 1.6%; Selectivity index [6]: 205; pIC50 (Oryctolagus cuniculus [7]): 6.68 |
| 7.54 | COCCO/C(O)=C1\C(C)=NC(C)=C(C(=O)OCCN2C(=O)c3ccccc3S2(=O)=O)C1c1cccc([N+](=O)[O-])c1 (stereo unspecified) | 0.1 | – |
| 8.59 | CCO/C(O)=C1\C(C)=NC(C)=C(C(=O)OCCN2C(=O)c3ccccc3S2(=O)=O)C1c1cccc([N+](=O)[O-])c1 (stereo unspecified) | 1.1 | – |
| 8.17 | COCCO/C(O)=C1\C(C)=NC(C)=C(C(=O)OCCCN2C(=O)c3ccccc3S2(=O)=O)C1c1cccc([N+](=O)[O-])c1 (stereo unspecified) | 0.4 | – |
| 8.59 | CO/C(O)=C1\C(C)=NC(C)=C(C(=O)OCCCN2C(=O)c3ccccc3S2(=O)=O)C1c1cccc([N+](=O)[O-])c1 (stereo unspecified) | 1.1 | – |
| 8.46 | CC1=NC(C)=C(C(=O)OCCN2C(=O)c3ccccc3S2(=O)=O)C(c2ccccc2Cl)/C1=C(\O)OCC1CCCO1 (stereo unspecified) | 0.8 | – |
| 8.68 | CC1=NC(C)=C(C(=O)OCCN2C(=O)c3ccccc3S2(=O)=O)C(c2cccc(Cl)c2Cl)/C1=C(\O)OCC1CCCO1 (stereo unspecified) | 1.4 | – |
| 7.98 | CC1=NC(C)=C(C(=O)OCCCN2C(=O)c3ccccc3S2(=O)=O)C(c2cccc([N+](=O)[O-])c2)/C1=C(\O)OCC1CCCO1 (stereo unspecified) | 0.3 | – |
